This is an account of results in ChEMBL document CHEMBL1125210, “Benzylated 1,2,3-triazoles as anticoccidiostats” (J Med Chem, 1991).

In test [1] the test system is Eimeria tenella. The experiment in a line: Anticoccidial activity in chicken against E. tenella. In kind it is functional. Also on record: Reduction: concentration or dose not given beside the values. The gist of the method: (§1)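 3-Day-old chicks infected separately with E. tenella or E. acervulina; test compound given mixed in the feed at the stated rates. Activity was scored as percent suppression of oocyst production versus infected, unmedicated controls. Toxicity was judged from average weight gain relative to uninfected controls.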

Test [2] has as its system Eimeria acervulina. Briefly: Anticoccidial activity in chicken against Eimeria acervulina. Also on record: Reduction: concentration or dose not given beside the values. In kind it is functional. The gist of the method:
as §1

Test [3] is filed under the species Gallus gallus. The experiment in a line: The compound was tested for anti-coccidial activity in chicken against Eimeria brunetti (FS-103) measured at dose 60 (ppm in diet). Format: functional.
The species named for test [4] is Gallus gallus. Briefly: The compound was tested for anti-coccidial activity in chicken against Eimeria hagani (DP-786) measured at dose 60 (ppm in diet). In kind it is functional.
The species named for test [5] is Gallus gallus. Briefly: The compound was tested for anti-coccidial activity in chicken against Eimeria mitis (LS-84) measured at dose 60 (ppm in diet). Format: functional.
For test [6], the species on record is Gallus gallus. The experiment in a line: The compound was tested for anti-coccidial activity in chicken against Eimeria praecox (DP-785) measured at dose 60 (ppm in diet). In kind it is functional.
Test [7] is filed under the species Gallus gallus. Briefly: The compound was tested for anti-coccidial activity in chicken against Eimeria maxima (DP-776) measured at dose 60 (ppm in diet). Format: functional.
Test [8] is filed under the species Gallus gallus. The experiment in a line: The compound was tested for anti-coccidial activity in chicken against E. maxima(DP-776) measured at dose 125(ppm in diet). Format: functional.
Test [9] is filed under the species Gallus gallus. The experiment in a line: The compound was tested for anti-coccidial activity in chicken against E. acervulina (DP-761) measured at dose 125(ppm in diet). Format: functional.
The species entered for test [10] is Gallus gallus. The experiment in a line: The compound was tested for anti-coccidial activity in chicken against E. hagani(DP-786) measured at dose 125(ppm in diet). Format: functional.
Test [11] is filed under the species Gallus gallus. The experiment in a line: The compound was tested for anti-coccidial activity in chicken against E. brunetti (FS-103) measured at dose 125(ppm in diet). Format: functional.
For test [12], the species on record is Gallus gallus. Briefly: The compound was tested for anti-coccidial activity in chicken against E. mitis(LS-84) measured at dose 125(ppm in diet). Format: functional.
The species entered for test [13] is Gallus gallus. Briefly: The compound was tested for anti-coccidial activity in chicken against E. praecox(DP-785) measured at dose 125(ppm in diet). In kind it is functional.
The species named for test [14] is Gallus gallus. The experiment in a line: The compound was tested for anti-coccidial activity in chicken against E. tenella(DP-761) measured at dose 125(ppm in diet). In kind it is functional.
The species named for test [15] is Gallus gallus. Briefly: The compound was tested for anti-coccidial activity in chicken against E. tenella(DP-761) measured at dose 33(ppm in diet). Format: functional.
Test [16] is filed under the species Gallus gallus. Briefly: The compound was tested for anti-coccidial activity in chicken against E. mitis(LS-84) measured at dose 33(ppm in diet). In kind it is functional.
The species entered for test [17] is Gallus gallus. The experiment in a line: The compound was tested for anti-coccidial activity in chicken against E. brunetti (FS-103) measured at dose 33(ppm in diet). Format: functional.
Test [18] is filed under the species Gallus gallus. The experiment in a line: The compound was tested for anti-coccidial activity in chicken against E. maxima(DP-776) measured at dose 33(ppm in diet). Format: functional.
The species entered for test [19] is Gallus gallus. The experiment in a line: The compound was tested for anti-coccidial activity in chicken against E. acervulina (DP-761) measured at dose 33(ppm in diet). Format: functional.
Test [20] is filed under the species Gallus gallus. Briefly: The compound was tested for anti-coccidial activity in chicken against E. hagani(DP-786) measured at dose 33(ppm in diet). In kind it is functional.
For test [21], the species on record is Gallus gallus. The experiment in a line: The compound was tested for anti-coccidial activity in chicken against E. praecox(DP-785) measured at dose 33(ppm in diet). In kind it is functional.
The species entered for test [22] is Gallus gallus. The experiment in a line: The compound was tested for anti-coccidial activity in chicken against E. acervulina; Inactive. In kind it is functional, organism-based. The gist of the method: as §1
The species named for test [23] is Gallus gallus. The experiment in a line: The compound was tested for anti-coccidial activity in chicken against Eimeria brunetti (FS-103) measured at dose 100 (ppm in diet). In kind it is functional.
The species entered for test [24] is Gallus gallus. Briefly: The compound was tested for anti-coccidial activity in chicken against Eimeria praecox (DP-785) measured at dose 100 (ppm in diet). Format: functional.
Test [25] is filed under the species Gallus gallus. Briefly: The compound was tested for anti-coccidial activity in chicken against Eimeria maxima (DP-776) measured at dose 100 (ppm in diet). Format: functional.
The species named for test [26] is Gallus gallus. Briefly: The compound was tested for anti-coccidial activity in chicken against Eimeria mitis (LS-84) measured at dose 100 (ppm in diet). Format: functional.
For test [27], the species on record is Gallus gallus. Briefly: The compound was tested for anti-coccidial activity in chicken against Eimeria hagani (DP-786) measured at dose 100 (ppm in diet). Format: functional.
The species named for test [28] is Gallus gallus. Briefly: The compound was tested for anti-coccidial activity in chicken against Eimeria acervulina (DP-761) measured at dose 100 (ppm in diet). Format: functional.
The species named for test [29] is Gallus gallus. The experiment in a line: The compound was tested for anti-coccidial activity in chicken against Eimeria tenella (DP-761) measured at dose 100 (ppm in diet). In kind it is functional. The gist of the method:
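Test article mixed into the feed at the stated rates and given to 3-day-old chicks infected with […]. Each Eimeria species was inoculated separately. Activity was scored as percent suppression of oocyst output relative to infected, unmedicated controls. Toxicity was judged from average weight gain relative to uninfected controls.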

Calls of active or inactive are those of the source. No cut-off for these calls is given here.

For the compound `NC(=O)c1nnn(Cc2cc(Cl)c(C(=O)c3ccc(Cl)cc3)c(Br)c2)c1N`, the Reduction in test [1] and in test [2] was 90% each time.

In the case of `NC(=O)c1ncn(Cc2ccc(Cl)c(Cl)c2)c1N`, the Reduction in test [1] and in test [2] was more than 99% in each case.

`NC(=O)c1nnn(Cc2cc(Cl)c(C(=O)c3ccc(F)cc3)c(Cl)c2)c1N`: the Reduction in test [1] and in [2] was 90% in each case.

Regarding `NC(=O)c1nnn(Cc2cc(Cl)c(C(=O)c3cc(Cl)cc(Cl)c3)c(Cl)c2)c1N`, the Reduction in [1] and in test [2] was more than 99% each time.

Compound `NC(=O)c1nnn(Cc2ccc(C(=O)c3ccc(Cl)cc3)c(Cl)c2)c1N` yielded an MED in test [1] of more than 500 ppm. Also, the Reduction in [2] is listed as 90%.

In the case of `NC(=O)c1nnn(Cc2cc(Cl)c(C(=O)c3ccc(Br)cc3)c(Cl)c2)c1N`, the values for the Reduction in [1] and in test [2] were 90% and 80%, respectively.

Consider `CC[C@@H](C(=O)[C@@H](C)[C@@H](O)[C@H](C)[C@@H]1O[C@@H]([C@@H](CC)C(=O)O)CC[C@@H]1C)[C@H]1O[C@]2(C=C[C@@H](O)[C@]3(CC[C@@](C)([C@H]4CC[C@](O)(CC)[C@H](C)O4)O3)O2)[C@H](C)C[C@@H]1C` [SALINOMYCIN], for which the Reduction was determined as 74% in [3]; 85% in test [1]; 0% in [4]; 91% in test [5]; 62% in test [6]; 0% in test [7].

Consider `CCCc1ncc(C[n+]2ccccc2C)c(N)n1.Cl.[Cl-]` [AMPROLIUM], for which the Reduction in test [8] is recorded as 0%; in [9], 7%; in test [1], 80%; in test [10] it was 0%; in test [11] it was 79%; in test [2], 80%. The Reduction in test [12] was found to be 36%; in test [13], 18%; in test [14] it was 100%.

Turning to `Nc1ncnc2c1ncn2Cc1c(F)cccc1Cl` [ARPRINOCID], the Reduction in [1] and in test [2] was 80% throughout.

Regarding `NC(=O)c1nnn(Cc2cc(Cl)c(C(=O)c3ccccc3)c(Cl)c2)c1N`, the Reduction in test [1] and in test [2] was 90% throughout.

Consider `NC(=O)c1nnn(Cc2cc(Cl)c(C(=O)c3ccc(C(Cl)=C(Cl)Cl)cc3)c(Cl)c2)c1N`, for which the Reduction in test [1] is listed as 80%; in test [2] it was 90%.

Regarding `Cc1cc(C)nc(O)n1.O=C(Nc1ccc([N+](=O)[O-])cc1)Nc1ccc([N+](=O)[O-])cc1` [NICARBAZIN], the Reduction in [8] was determined as 21%; in test [9], 0%; in test [1], 80%; in [10] it was 0%; in test [11], 100%; in [2], 80%. Moreover, the Reduction in test [12] is 100%; in [13], 34%; in test [14] it was 100%.

Take `NC(=O)c1nnn(Cc2ccc(C(=O)c3c(Cl)cc(Cl)cc3Cl)cc2)c1N`: the MED in test [1] is more than 250 ppm. For the same compound, the Reduction in test [2] was 90%.

As for `NC(=O)c1nnn(Cc2ccc(Cl)c(C(=O)c3ccc(Cl)cc3)c2)c1N`, the Reduction in test [1] and in test [2] was 90% throughout.

As to `NC(=O)c1nnn(Cc2ccc(Cl)cc2)c1N`, in [1], the MED was more than 1000 ppm. In test [2], this compound returned a Reduction of 80%.

Consider `N=C(N/N=C/c1ccc(Cl)cc1)N/N=C/c1ccc(Cl)cc1` [ROBENIDINE], for which the Reduction is on record as 0% in test [15]; 80% in test [1]; 100% in test [16]; 100% in test [17]; 80% in test [2]; 21% in test [18]. Also, the Reduction in test [19] turned out to be 99.9%; in test [20], 0%; in test [21], 54%.

On to `NC(=O)c1nnn(Cc2cc(Cl)cc(Cl)c2)c1N`, for which the MED in [1] and in [2] was more than 125 ppm in each case.

Consider `NC(=O)c1nnn(Cc2cc(F)c(C(=O)c3ccc(Cl)cc3)c(Cl)c2)c1N`, for which the Reduction in [1] and in [2] was 90% each time.

Consider `COC(=O)c1ccc(C(=O)c2c(Cl)cc(Cn3nnc(C(N)=O)c3N)cc2Cl)cc1`, for which the MED in test [1] and in [2] was more than 250 ppm in each case.

For the compound `N#Cc1ccc(C(=O)c2c(Cl)cc(Cn3nnc(C(N)=O)c3N)cc2Cl)cc1`, the Reduction in test [1] and in test [2] was 90% in each case.

With `NC(=O)c1nnn(Cc2ccc(C(=O)c3ccc(Cl)cc3Cl)c(Cl)c2)c1N`, in test [1], the Reduction is on record as 90%. This compound returned an MED in [2] of more than 250 ppm.

On to `NC(=O)c1nnn(Cc2ccc(C(=O)c3c(Cl)cccc3Cl)cc2)c1N`, for which the MED in test [1] and in test [2] was more than 250 ppm each time.

On to `NC(=O)c1nnn(Cc2cccc(C(=O)c3ccc(Cl)cc3)c2)c1N`, for which, in test [1], the MED is more than 500 ppm. The Reduction in test [2] amounted to 90%.

`NC(=O)c1nnn(Cc2ccccc2)c1N`: the Reduction result in test [22] is “inactive”.

For the compound `CC[C@@H](C(=O)[C@@H](C)[C@@H](O)[C@H](C)CCc1ccc(C)c(O)c1C(=O)O)[C@H]1O[C@](CC)([C@H]2CC[C@](O)(CC)[C@H](C)O2)C[C@@H]1C` [LASALOCID], the Reduction is given as 100% in test [23]; 34% in test [24]; 80% in [1]; 100% in [25]; 100% in [26]; 74% in test [27]. Besides, the Reduction is 80% in test [2], 16% in test [28] and 100% in [29].

For `NC(=O)c1nnn(Cc2cc(Cl)c(C(=O)c3ccc(I)cc3)c(Cl)c2)c1N`, the Reduction in [1] was more than 99%; in test [2], 90%.

`NC(=O)c1nnn(Cc2cc(Cl)c(C(=O)c3ccc(Cl)c(Cl)c3)c(Cl)c2)c1N`: the Reduction in test [1] and in test [2] was 90% each time.

`NC(=O)c1nnn(Cc2ccc(Cl)c(Cl)c2)c1N`: the Reduction in test [1] and in test [2] was 80% in each case.

For the compound `NC(=O)c1nnn(Cc2ccc(C(=O)c3ccc(Cl)cc3)cc2)c1N`, the MED in test [1] is more than 500 ppm. Also, the Minimum active dose in test [2] was more than 500 ppm.
